Test results as given in paper PMC12827892 (Acta Pharmaceutica Sinica. B, 2025).
Read-outs that look alike come from different tables or passages of the source.

Legend:
SARS-CoV-2 [1] = experiment: SARS-CoV-2 replication in hACE2-HeLa cells; type: cell-based; details: 10 μmol/L
[2] = tested on: panel of over 300 wild-type human kinases; experiment: KINOMEscan kinase selectivity profile; type: binding; details: 1 μmol/L
SARS-CoV-2 [3] = type: cell-based; details: 4 μmol/L
[4] = tested on: phosphorylation levels of RIPK1 Ser166; type: cell-based; details: mouse airway organoids
[5] = tested on: expression levels of ACE2; type: cell-based; details: mouse airway organoids
cytokine secretion = type: cell-based, mouse; details: single agent
[6] = Pharmacokinetic studies in mice; type: in vivo, male ICR mice
In short: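 Test compound was formulated in 10% (v/v) dimethylacetamide and 10% (w/v) Solutol HS 15 in normal saline. It was given to male ICR mice by tail-vein iv (1 mpk) or ip (10 mpk). Plasma from centrifuged whole blood was diluted in acetonitrile with internal standard. Brain was taken into PBS/acetonitrile (1:8) with internal standard and homogenised (30 Hz, 10 min). Samples were centrifuged (4 °C, 14,000 rpm, 10 min) and analysed by LC-MS/MS.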

SARS-CoV-2 [7] = type: in vivo, K18-hACE2 transgenic mice; details: ip, BID; for Weight loss in infected mice: five days; for SARS-CoV-2 viral loads in the lungs: Day 6, RT-PCR and IHC
SARS-CoV-2 Nsp3^179−1329 = SARS-CoV-2 Nsp3^179−1329 (Severe acute respiratory syndrome coronavirus 2, UniProt P0DTD1); experiment: Nsp3 DUB activity, Rho-110 cleavage assay; type: biochemical
Nsp3179-1329 proteins = Nsp3179-1329 proteins (Severe acute respiratory syndrome coronavirus 2, UniProt P0DTD1); set-up: species or system SARS-CoV-2; details: incubation with compound, SEC
[8] = Stability in mouse liver microsomes; type: in vitro ADME; details: compared to 2
USP7 = USP7 (Homo sapiens, UniProt Q93009); experiment: DUB enzymatic assay; type: biochemical; details: 10 μmol/L
Chain of USP7 (Q93009 whole entry, species assumed): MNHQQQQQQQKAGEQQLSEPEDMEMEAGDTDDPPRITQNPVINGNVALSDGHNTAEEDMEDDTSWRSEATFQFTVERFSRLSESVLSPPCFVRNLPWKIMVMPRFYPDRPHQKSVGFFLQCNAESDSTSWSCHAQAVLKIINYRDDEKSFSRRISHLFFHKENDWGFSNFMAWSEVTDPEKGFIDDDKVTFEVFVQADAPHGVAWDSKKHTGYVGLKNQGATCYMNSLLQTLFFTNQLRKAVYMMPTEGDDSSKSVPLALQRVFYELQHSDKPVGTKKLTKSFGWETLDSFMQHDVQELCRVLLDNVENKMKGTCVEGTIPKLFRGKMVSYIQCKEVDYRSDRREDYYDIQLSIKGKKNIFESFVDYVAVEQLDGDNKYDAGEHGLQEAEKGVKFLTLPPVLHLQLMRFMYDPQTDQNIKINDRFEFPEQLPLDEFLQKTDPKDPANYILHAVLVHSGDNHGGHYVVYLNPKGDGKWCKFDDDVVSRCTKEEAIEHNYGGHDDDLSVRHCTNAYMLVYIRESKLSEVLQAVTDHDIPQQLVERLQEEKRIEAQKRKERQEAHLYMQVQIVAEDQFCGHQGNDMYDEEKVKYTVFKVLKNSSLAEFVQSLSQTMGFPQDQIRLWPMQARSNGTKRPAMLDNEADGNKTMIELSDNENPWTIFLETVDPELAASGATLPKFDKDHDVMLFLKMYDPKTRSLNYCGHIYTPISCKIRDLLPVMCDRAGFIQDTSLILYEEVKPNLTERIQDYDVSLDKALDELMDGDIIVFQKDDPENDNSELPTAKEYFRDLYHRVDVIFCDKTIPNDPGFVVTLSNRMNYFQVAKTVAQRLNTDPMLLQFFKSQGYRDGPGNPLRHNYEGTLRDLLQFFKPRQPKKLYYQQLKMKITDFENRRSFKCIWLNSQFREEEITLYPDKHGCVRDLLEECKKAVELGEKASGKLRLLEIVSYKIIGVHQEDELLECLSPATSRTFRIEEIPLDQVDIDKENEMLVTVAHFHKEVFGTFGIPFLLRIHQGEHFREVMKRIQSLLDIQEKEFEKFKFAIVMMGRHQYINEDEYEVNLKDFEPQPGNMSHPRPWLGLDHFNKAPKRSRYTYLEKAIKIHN

USP8 = target: T1, USP8 (Homo sapiens, UniProt P40818); experiment: DUB enzymatic assay; type: biochemical; details: 10 μmol/L
T1 sequence (P40818 1-1118): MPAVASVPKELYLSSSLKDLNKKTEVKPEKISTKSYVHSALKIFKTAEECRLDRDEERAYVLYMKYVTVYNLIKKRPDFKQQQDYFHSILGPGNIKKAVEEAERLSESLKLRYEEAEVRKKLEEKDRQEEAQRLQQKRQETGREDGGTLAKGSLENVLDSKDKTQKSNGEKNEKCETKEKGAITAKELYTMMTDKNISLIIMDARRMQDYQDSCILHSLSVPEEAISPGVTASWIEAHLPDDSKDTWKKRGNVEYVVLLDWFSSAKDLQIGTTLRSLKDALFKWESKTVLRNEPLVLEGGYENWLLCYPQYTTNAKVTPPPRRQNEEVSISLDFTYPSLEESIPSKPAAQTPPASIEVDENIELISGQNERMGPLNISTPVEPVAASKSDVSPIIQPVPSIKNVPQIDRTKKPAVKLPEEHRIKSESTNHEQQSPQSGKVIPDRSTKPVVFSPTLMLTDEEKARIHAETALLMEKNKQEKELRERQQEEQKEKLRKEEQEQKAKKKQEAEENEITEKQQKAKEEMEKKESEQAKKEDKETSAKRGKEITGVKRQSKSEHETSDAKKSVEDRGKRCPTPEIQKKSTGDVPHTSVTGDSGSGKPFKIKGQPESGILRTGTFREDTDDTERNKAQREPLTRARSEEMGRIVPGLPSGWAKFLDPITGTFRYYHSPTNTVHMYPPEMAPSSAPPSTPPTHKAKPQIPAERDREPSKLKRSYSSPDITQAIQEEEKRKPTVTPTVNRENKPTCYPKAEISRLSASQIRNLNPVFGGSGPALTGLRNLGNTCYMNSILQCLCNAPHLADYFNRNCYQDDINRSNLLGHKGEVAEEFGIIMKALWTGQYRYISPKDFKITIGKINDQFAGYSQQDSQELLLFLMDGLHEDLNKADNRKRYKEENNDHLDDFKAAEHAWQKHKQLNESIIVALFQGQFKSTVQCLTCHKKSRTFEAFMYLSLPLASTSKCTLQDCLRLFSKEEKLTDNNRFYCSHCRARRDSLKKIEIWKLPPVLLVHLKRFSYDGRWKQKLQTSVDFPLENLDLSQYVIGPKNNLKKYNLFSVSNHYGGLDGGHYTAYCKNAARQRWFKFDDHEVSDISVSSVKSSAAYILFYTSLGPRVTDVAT

USP14 = USP14 (Homo sapiens, UniProt P54578); experiment: DUB enzymatic assay; type: biochemical; details: 10 μmol/L
Chain of USP14 (P54578 whole entry, species assumed): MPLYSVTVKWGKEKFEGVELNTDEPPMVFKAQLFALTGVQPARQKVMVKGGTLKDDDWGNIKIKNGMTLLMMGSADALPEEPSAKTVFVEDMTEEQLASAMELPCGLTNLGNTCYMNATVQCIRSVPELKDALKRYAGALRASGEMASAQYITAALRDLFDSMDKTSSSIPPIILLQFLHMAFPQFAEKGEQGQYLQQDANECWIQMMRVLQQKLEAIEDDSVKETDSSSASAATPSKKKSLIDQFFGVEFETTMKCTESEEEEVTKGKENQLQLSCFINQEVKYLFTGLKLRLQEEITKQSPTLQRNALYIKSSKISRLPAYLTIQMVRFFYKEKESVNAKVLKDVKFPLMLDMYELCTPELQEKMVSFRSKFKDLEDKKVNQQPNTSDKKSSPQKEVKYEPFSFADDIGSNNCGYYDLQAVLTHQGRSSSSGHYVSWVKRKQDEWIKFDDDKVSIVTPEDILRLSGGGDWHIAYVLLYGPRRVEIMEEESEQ

UCHL1 = target: T2, UCHL1 (Homo sapiens, UniProt P09936); experiment: DUB enzymatic assay; type: biochemical; details: 10 μmol/L
T2 sequence (P09936 1-223): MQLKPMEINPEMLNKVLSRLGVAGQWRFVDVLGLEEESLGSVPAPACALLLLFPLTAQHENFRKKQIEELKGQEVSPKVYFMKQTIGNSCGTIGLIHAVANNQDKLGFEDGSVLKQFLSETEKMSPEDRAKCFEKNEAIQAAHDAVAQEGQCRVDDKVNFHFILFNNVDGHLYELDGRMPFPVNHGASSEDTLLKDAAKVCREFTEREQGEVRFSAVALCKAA

OTULIN = OTULIN (Homo sapiens, UniProt Q96BN8); experiment: DUB enzymatic assay; type: biochemical; details: 10 μmol/L
Chain of OTULIN (Q96BN8 whole entry, species assumed): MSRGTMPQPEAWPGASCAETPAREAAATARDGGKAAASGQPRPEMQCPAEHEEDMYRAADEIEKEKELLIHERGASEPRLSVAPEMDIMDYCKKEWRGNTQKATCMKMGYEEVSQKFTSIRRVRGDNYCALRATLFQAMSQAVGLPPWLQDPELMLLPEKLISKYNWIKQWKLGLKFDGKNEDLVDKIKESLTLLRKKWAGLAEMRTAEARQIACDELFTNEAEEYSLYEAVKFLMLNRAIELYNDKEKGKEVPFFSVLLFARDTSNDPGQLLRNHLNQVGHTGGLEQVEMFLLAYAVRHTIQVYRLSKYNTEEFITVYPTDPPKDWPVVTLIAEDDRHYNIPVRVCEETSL

OTUB1 = OTUB1 (Homo sapiens, UniProt Q96FW1); experiment: DUB enzymatic assay; type: biochemical; details: 10 μmol/L
Chain of OTUB1 (Q96FW1 whole entry, species assumed): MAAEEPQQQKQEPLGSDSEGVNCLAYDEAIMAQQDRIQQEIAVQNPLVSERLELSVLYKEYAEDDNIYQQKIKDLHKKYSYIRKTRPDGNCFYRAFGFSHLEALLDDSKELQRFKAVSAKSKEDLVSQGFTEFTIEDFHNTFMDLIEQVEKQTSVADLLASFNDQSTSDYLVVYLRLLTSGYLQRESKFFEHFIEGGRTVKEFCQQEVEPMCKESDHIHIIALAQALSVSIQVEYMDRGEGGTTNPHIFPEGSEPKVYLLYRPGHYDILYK

OC43 = type: cell-based, HCoV-OC43; details: Huh7 hepatocytes, 0.1 MOI
229E = type: cell-based, HCoV-229E

SMILES: CN1C(=O)[C@@H](NC(=O)c2nnc(Cc3ccccc3)[nH]2)COc2cccnc21 [DNL758, reference compound]
- Effects against SARS-CoV-2 in ACE2-HeLa cells (SARS-CoV-2 [1]): neither QY1892 nor DNL758 exhibited detectable effects

SMILES: [2H]c1c([2H])c([C@]2([2H])CCCN2C(=O)C(C)(C)Oc2ccc3cn[nH]c3c2)c([2H])c([2H])c1C([2H])([2H])[2H] [QY1892, (S)-2-((1H-Indazol-6-yl)oxy)-2-methyl-1-(2-(4-(methyl-d3)phenyl-2,3,5,6-d4)pyrrolidin-1-yl-2-d)propan-1-one]
- Kinase selectivity across the kinome [2]: no significant off-target activity observed across the kinome
- Effects against SARS-CoV-2 in ACE2-HeLa cells (SARS-CoV-2 [1]): neither QY1892 nor DNL758 exhibited detectable effects
- Viral replication in mouse airway organoids (SARS-CoV-2 [3]): effectively suppressed the viral replication
- Phosphorylation levels of RIPK1 Ser166 following viral infection [4]: significantly reduced
- Expression levels of ACE2 [5]: significantly reduced
- Cytokine secretion from the organoids upon viral infection (cytokine secretion): significantly more effective than SHY1643
- Brain distribution post-administration [6]: significant brain distribution
- Weight loss in infected mice (SARS-CoV-2 [7]; 5 mpk): significantly slowed the weight loss
- SARS-CoV-2 viral loads in the lungs (SARS-CoV-2 [7]; 5 mpk): effectively reduced viral loads in the lungs

SMILES: C[C@H](c1cccc2ccccc12)N1CCC(C(=O)NCc2cccc(-c3cn(Cc4nnc5c(F)cccn45)nn3)c2)CC1 [SHY1643, (R)-N-(3-(1-((8-Fluoro-[1,2,4]triazolo[4,3-a]pyridin-3-yl)methyl)-1H-1,2,3-triazol-4-yl)benzyl)-1-(1-(naphthalen-1-yl)ethyl)piperidine-4-carboxamide]
- IC50 (SARS-CoV-2 Nsp3^179−1329): 0.028 µM
- Dimerization of Nsp3 protein (Nsp3179-1329 proteins): could induce dimerization of Nsp3 protein
- Metabolic stability in mouse microsomes [8]: markedly improved metabolic stability compared to 2
- Inhibitory effect on USP7 (USP7): no significant inhibitory effects
- Inhibitory effect on USP8 (USP8): no significant inhibitory effects
- Inhibitory effect on USP14 (USP14): no significant inhibitory effects
- Inhibitory effect on UCHL1 (UCHL1): no significant inhibitory effects
- Inhibitory effect on OTULIN (OTULIN): no significant inhibitory effects
- Inhibitory effect on OTUB1 (OTUB1): no significant inhibitory effects
- Antiviral activity against OC43 (OC43): robust antiviral activity
- Antiviral activity against 229E (229E): robust antiviral activity
- Phosphorylation levels of RIPK1 Ser166 following viral infection [4]: did not affect
- Expression levels of ACE2 [5]: did not affect
- Weight loss in infected mice (SARS-CoV-2 [7]; 10 mpk): significantly slowed the weight loss
- SARS-CoV-2 viral loads in the lungs (SARS-CoV-2 [7]; 10 mpk): effectively reduced viral loads in the lungs
